Data reported in ChEMBL document CHEMBL1122892, “Mineralocorticoid properties of potential metabolites of 18-hydroxydeoxycorticosterone and 18-hydroxyprogesterone” (J Med Chem, 1985).

Key:
[1] = target: T1, Mineralocorticoid receptor (Rattus norvegicus) (UniProt P22199); assay: Binding affinity expressed as the percent inhibition of 2x10E-9 M [3H]aldosterone binding to the renal mineralocorticoid receptor by the presence of competing steroid (8x10E-8 M).
T1 sequence (whole entry): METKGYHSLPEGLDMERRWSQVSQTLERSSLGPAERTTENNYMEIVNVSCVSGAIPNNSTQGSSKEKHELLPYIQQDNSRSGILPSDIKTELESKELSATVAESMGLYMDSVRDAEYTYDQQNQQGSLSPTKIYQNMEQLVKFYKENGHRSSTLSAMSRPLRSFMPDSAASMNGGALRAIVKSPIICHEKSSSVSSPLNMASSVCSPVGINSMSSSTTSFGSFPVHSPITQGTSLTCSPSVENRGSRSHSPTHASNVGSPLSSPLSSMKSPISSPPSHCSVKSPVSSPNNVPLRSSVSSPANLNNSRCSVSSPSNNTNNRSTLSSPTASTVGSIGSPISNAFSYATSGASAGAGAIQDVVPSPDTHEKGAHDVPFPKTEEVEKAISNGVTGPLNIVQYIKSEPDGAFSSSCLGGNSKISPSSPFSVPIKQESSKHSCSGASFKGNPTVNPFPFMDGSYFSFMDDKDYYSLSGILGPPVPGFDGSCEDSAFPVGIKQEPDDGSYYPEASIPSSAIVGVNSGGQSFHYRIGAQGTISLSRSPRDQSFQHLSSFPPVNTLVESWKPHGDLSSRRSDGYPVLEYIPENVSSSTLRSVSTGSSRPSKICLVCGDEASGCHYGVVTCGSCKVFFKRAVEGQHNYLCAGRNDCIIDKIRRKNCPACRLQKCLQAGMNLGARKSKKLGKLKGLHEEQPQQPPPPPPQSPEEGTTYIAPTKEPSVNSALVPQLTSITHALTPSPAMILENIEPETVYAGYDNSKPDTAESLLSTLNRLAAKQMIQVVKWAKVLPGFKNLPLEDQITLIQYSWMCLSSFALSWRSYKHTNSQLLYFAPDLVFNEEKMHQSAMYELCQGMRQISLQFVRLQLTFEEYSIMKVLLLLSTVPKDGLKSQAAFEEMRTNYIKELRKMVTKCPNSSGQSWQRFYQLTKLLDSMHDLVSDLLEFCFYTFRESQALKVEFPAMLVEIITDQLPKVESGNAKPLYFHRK
Summary of the method: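 Washed kidney slices from adrenalectomized rats incubated with 2 × 10^-9 M [3H]aldosterone plus 8 × 10^-8 M competing 18-hydroxy steroid and 2 × 10^-8 M dexamethasone, pH 7.2 Tris/phosphate saline buffer with Mg, Ca, dextrose. Homogenized; high-speed supernatant treated with charcoal-dextran to strip free ligand. Bound label counted as cpm/mg protein, nonspecific at 2 × 10^-7 M unlabeled aldosterone. Value is % inhibition; Student's t test vs 0%.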

[2] = target: T1, Mineralocorticoid receptor (Rattus norvegicus); assay: Mineralocorticoid activity in vivo expressed as a ratio (M/DOCA) of the urinary sodium/potassium excretion transformations after deoxy-corticosterone acetate treatment.; type: functional, organism-based; conditions: Urine
Summary of the method: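 Saline-loaded (2.5 mL) adrenalectomized rats given 12 μg DOCA s.c. in oil plus test steroid 2.4 mg/animal s.c. in corn oil. Urine collected 4 h in metabolism cages, then voided by suprapubic pressure. Na and K measured by flame photometry as log(Na × 10/K). Ratio to DOCA-only controls (M/DOCA); >1.23 taken as antagonism, <0.85 as agonism.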

Row | Percent inhibition of [3H]aldosterone binding [1] | Ratio [2] | SMILES
1 | 34 | 0.71 | CC(=O)OCC1(O)OCC23CCC4C(CCC5=CC(=O)CCC54C)C2CCC13 (stereo unspecified)
2 | 19.5 | 1.06 | C[C@]12CC[C@H](O)C[C@@H]1CC[C@@H]1[C@@H]2CC[C@]23COC(O)(CO)[C@H]2CC[C@@H]13 (stereo partly specified)
3 | 0 | 1.01 | CC1(O)OC[C@]23CC[C@H]4[C@@H](CC[C@H]5CC(=O)CC[C@@]54C)[C@@H]2CC[C@H]13 (stereo partly specified)
4 | 32 | 0.78 | C[C@]12CCC(=O)C[C@@H]1CC[C@@H]1[C@@H]2CC[C@]23COC(O)(CO)[C@H]2CC[C@@H]13 (stereo partly specified)
5 | 0 | 1.08 | CC(=O)OC[C@]12CC[C@H]3[C@@H](CC[C@H]4CC(=O)CC[C@@]43C)[C@@H]1CC[C@@H]2C(C)=O
6 | 10.5 | 0.96 | C[C@H]1OC(=O)C23CC[C@H]4[C@@H](CC[C@H]5CC(=O)CCC54C)[C@@H]2CCC13 (stereo partly specified)
7 | 29.5 | 0.54 | CC12CCC(=O)C=C1CCC1C2CCC23COC(O)(CO)C2CCC13 (stereo unspecified)
8 | 8.3 | 0.91 | CC1(O)OCC23CC[C@H]4[C@@H](CC[C@H]5CC(=O)CCC54C)[C@@H]2CCC13 (stereo partly specified)
9 |  | 0.61 | C[C@H]1OC(=O)C23CC[C@H]4[C@@H](CC[C@H]5CC(O)CCC54C)[C@@H]2CCC13 (stereo partly specified)
10 | 13 | 1.03 | C[C@@H](O)C1CC[C@H]2[C@@H]3CC[C@H]4CC(=O)CCC4(C)[C@H]3CCC12CO (stereo partly specified)
11 |  | 0.83 | CC(=O)OCC1(O)OC[C@]23CC[C@H]4[C@@H](CC[C@H]5C[C@@H](O)CC[C@@]54C)[C@@H]2CC[C@H]13 (stereo partly specified)
12 | 0 | 0.87 | C[C@H]1OC(=O)[C@]23CC[C@H]4[C@@H](CC[C@H]5CC(=O)CC[C@@]54C)[C@@H]2CC[C@H]13
13 | 0 | 0.96 | CC12CCC(O)C[C@@H]1CC[C@H]1[C@@H]3CCC4C(O)(CO)OCC43CC[C@@H]12 (stereo partly specified)
14 | 30 | 0.92 | CC1(O)OCC23CC[C@H]4[C@@H](CC[C@H]5CC(O)CCC54C)[C@@H]2CCC13 (stereo partly specified)
15 | 23.5 | 0.72 | C[C@@H](O)C1CC[C@H]2[C@@H]3CC[C@H]4CC(O)CCC4(C)[C@H]3CCC12CO (stereo partly specified)
16 | 5 | 0.89 | C[C@@H](O)C1CCC2C3CC=C4CC(O)CCC4(C)C3CCC21CO (stereo partly specified)
17 | 3.5 | 0.71 | CC12CCC(O)CC1=CCC1C2CCC23COC(O)(CO)C2CCC13 (stereo unspecified)
18 | 65 | 1.32 | C[C@H]1OC(=O)C23CCC4C(CCC5=CC(=O)CCC54C)C2CCC13 (stereo partly specified)

Row | Percent inhibition of [3H]aldosterone binding [1] | Ratio [2] | SMILES
19 | 7 | 0.55 | CC(=O)OCC1(O)OCC23CCC4C(CC=C5CC(O)CCC54C)C2CCC13 (stereo unspecified)
20 | 17 | 0.93 | CC(=O)OCC12CC[C@H]3[C@@H](CC[C@H]4CC(=O)CCC43C)[C@@H]1CCC2[C@@H](C)O (stereo partly specified)
21 | 0 | 1.95 | CC(=O)OCC12CCC3C(CC=C4CC(O)CCC43C)C1CCC2C(C)=O (stereo unspecified)
22 | 0 | 1.1 | CC(=O)OCC1(O)OCC23CC[C@H]4[C@@H](CC[C@H]5CC(O)CCC54C)[C@@H]2CCC13 (stereo partly specified)
23 | 6.5 | 0.43 | C[C@@H](O)[C@H]1CC[C@H]2[C@@H]3CC[C@H]4CC(=O)CC[C@]4(C)[C@H]3CC[C@]12CO
24 | 34.3 | 1.33 | C[C@@H](O)C1CCC2C3CCC4=CC(=O)CCC4(C)C3CCC21CO (stereo partly specified)
25 | 13 | 1.16 | CC(=O)OCC12CCC3C(CCC4=CC(=O)CCC43C)C1CCC2[C@@H](C)O (stereo partly specified)
26 | 25.5 | 1.19 | CC(=O)OCC12CCC3C(CCC4=CC(=O)CCC43C)C1CCC2C(C)=O (stereo unspecified)
27 | 12.5 | 0.72 | C[C@H]1OC(=O)C23CCC4C(CC=C5CC(O)CCC54C)C2CCC13 (stereo partly specified)
28 | 3 | 0.69 | CC12CCC(=O)C[C@@H]1CC[C@H]1[C@@H]3CCC4C(O)(CO)OCC43CC[C@@H]12 (stereo partly specified)
29 | 20 | 0.96 | CC(=O)OCC1(O)OC[C@]23CC[C@H]4[C@@H](CC[C@H]5CC(=O)CC[C@@]54C)[C@@H]2CC[C@H]13 (stereo partly specified)
30 | 20 | 0.8 | CC(=O)OCC1(O)OCC23CC[C@H]4[C@@H](CC[C@H]5CC(=O)CCC54C)[C@@H]2CCC13 (stereo partly specified)
31 | 10.5 | 1.16 | CC(=O)OC[C@]12CC[C@H]3[C@@H](CC[C@H]4CC(=O)CC[C@@]43C)[C@@H]1CC[C@@H]2[C@@H](C)O
32 | 34.5 | 0.76 | CC1(O)OCC23CCC4C(CCC5=CC(=O)CCC54C)C2CCC13 (stereo unspecified)
33 |  | 0.91 | CC1(O)OC[C@]23CC[C@H]4[C@@H](CCC5C[C@@H](O)CC[C@@]54C)[C@@H]2CC[C@H]13 (stereo partly specified)
34 | 10.1 | 0.5 | CC1(O)OCC23CCC4C(CC=C5CC(O)CCC54C)C2CCC13 (stereo unspecified)
35 | 0 | 1.1 | CC(=O)OCC12CC[C@H]3[C@@H](CC[C@H]4CC(=O)CCC43C)[C@@H]1CCC2C(C)=O (stereo partly specified)

Row | SMILES | Percent inhibition of [3H]aldosterone binding [1] | Ratio [2]
36 | CC(=O)OCC12CC[C@H]3[C@@H](CC[C@H]4CC(O)CCC43C)[C@@H]1CCC2C(C)=O (stereo partly specified) | 0 | 0.99
37 | CC(=O)OC[C@]12CC[C@H]3[C@@H](CC[C@H]4C[C@@H](O)CC[C@@]43C)[C@@H]1CC[C@@H]2C(C)=O | 14.2 | 1.13
